Experimental findings from ChEMBL document CHEMBL4823259, “Bufadienolides from the Eggs of the Toad Bufo bufo gargarizans and Their Antimelanoma Activities” (J Nat Prod, 2021) are described below.

Active and inactive are the calls of the source. The calls are words filed in the database; no cut-off is given here.

Series [1] deals with SK-MEL. The series can be described thus: Cytotoxicity against human SK-MEL cells assessed as reduction in cell viability measured after 48 hrs by MTT assay. Type of series: functional, cell-based. The method, boiled down: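 MTT assay: SK-MEL-1 cells (DMEM, 10% FBS, 37 °C, 5% CO2) seeded 10⁴/well for 24 h, then exposed to a range of concentrations for 48 h; MTT added for 4 h at 37 °C, formazan dissolved in DMSO, absorbance 570 nm. IC50 as mean ± SD, three independent experiments.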

Series [2] is filed under the species Danio rerio. Briefly: Antiangiogenic activity in transgenic Tg(fli1:GFP) zebra fish embryo assessed as reduction in intersegmental blood vessels at 20 uM measured at 48 hrs postfertilization by fluorescence microscopy. Type of series: functional, organism-based. The method, boiled down: (§1)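 Tg:Fli1-GFP embryos selected at 12 hpf, 30 per well, 28.5 °C in E3 medium, exposed to compound (20 μM); chorions broken at 24 hpf; at 48 hpf ISVs and angiogenic sprouts counted by fluorescence microscopy. Sorafenib (1 μM) positive control; mean, SD; one-way ANOVA with Tukey post hoc test.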

Series [3] in a line: Toxicity in zebra fish larvae at 100 uM measured at 48 hpf by stereomicroscopic analysis. Further details: species or system Danio rerio. To be noted: zebrafish, 48 h. The method, boiled down:
(§2)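 Zebrafish larvae at 48 hpf, kept at 28.5 °C in E3 medium, treated with compound; survival and pathological changes (e.g. pericardial edema) checked by stereomicroscope every 12 h.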

Series [4] concerns the target Vascular endothelial growth factor receptor 2 (Danio rerio) (UniProt Q5GIT4). Briefly: Inhibition of VEGFR2 mediated angiogenesis in transgenic Tg(flk1:GFP) zebra fish embryo at 20 uM measured at 48 hrs postfertilization by fluorescence microscopy. The method, boiled down:
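Tg:Flk1-GFP (VEGFR2 reporter) embryos treated from 12 hpf at 20 μM, 28.5 °C in E3 medium; chorions removed at 24 hpf; ISV and sprout numbers counted at 48 hpf under fluorescence microscope. Sorafenib (1 μM) positive control; one-way ANOVA, Tukey post hoc test.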

The species named for series [5] is Danio rerio. Briefly: Antiangiogenic activity in transgenic Tg(fli1:GFP) zebra fish embryo assessed as reduction in angiogenic sprouts at 20 uM measured at 48 hrs postfertilization by fluorescence microscopy. The class given is functional, organism-based. The method, boiled down: as §1
The test system of series [6] is SK-MEL. Briefly: Induction of apoptosis in human SK-MEL cells assessed as increase in cleaved PARP level at 0.5 to 1 uM incubated for 48 hrs by Western blot analysis. The class given is functional, cell-based. Particulars: dose 0.5-1 µM. The method, boiled down:
(§3)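 SK-MEL-1 cells seeded 3 × 10⁵/well for 24 h, treated 48 h; lysed in RIPA buffer with protease and phosphatase inhibitors 15 min at 4 °C; 20 μg protein by SDS-PAGE, PVDF transfer, PARP immunoblot with ECL detection; β-actin loading control. Sorafenib (10 μM) positive control.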
A general note: In western blotting, separated proteins are transferred to a membrane and probed.

The test system of series [7] is SK-MEL. The series can be described thus: Induction of apoptosis in human SK-MEL cells assessed as increase in cleaved PARP level at 0.1 to 0.5 uM incubated for 48 hrs by Western blot analysis. The class given is functional, cell-based. To be noted: dose 0.1-0.5 µM. The method, boiled down:
as §3

For series [8], the system named is SK-MEL. Briefly: Anti-melanoma activity against human SK-MEL cells xenografted in yolk of zebra fish at 10 uM measured after 48 hrs by CM-Dil staining based fluorescence microscopic analysis. The class given is functional, cell-based. The method, boiled down: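 SK-MEL-1 cells prelabelled with CM-DiI (2 μM) microinjected into superficial yolk near perivitelline space of 2 dpf zebrafish embryos; treated 48 h at 28.5 °C; CM-DiI fluorescence of tumour mass imaged by fluorescence microscopy in immobilized fish. Sorafenib (0.5 μM) positive control.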
For orientation: A xenograft is tissue or cells of one species grown in another, often human tumour cells in immunodeficient mice.

A short description of series [9]: Toxicity in zebra fish larvae assessed as curved tail at 100 uM measured at 48 hpf by stereomicroscopic analysis. Further details: species or system Danio rerio. Particulars: zebrafish, 48 h. The method, boiled down: as §2
A short description of series [10]: Toxicity in zebra fish larvae assessed as death at 100 uM measured at 48 hpf by stereomicroscopic analysis. Further details: species or system Danio rerio. To be noted: zebrafish, 48 h. The method, boiled down:
as §2

A short description of series [11]: Toxicity in zebra fish larvae assessed as pericardial edema at 100 uM measured at 48 hpf by stereomicroscopic analysis. Particulars: zebrafish, 48 h. Further details: species or system Danio rerio. The method, boiled down:
as §2

Series [12] has as its system SK-MEL. Briefly: Induction of apoptosis in human SK-MEL cells assessed as increase in cleaved PARP level at 0.2 to 0.8 uM incubated for 48 hrs by Western blot analysis. The class given is functional, cell-based. Particulars: dose 0.2-0.8 µM. The method, boiled down:
as §3

The test system of series [13] is SK-MEL. The series can be described thus: Anti-melanoma activity against human SK-MEL cells xenografted in yolk of zebra fish at 0.5 uM measured after 48 hrs by CM-Dil staining based fluorescence microscopic analysis. Type of series: functional, cell-based. The method, boiled down: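 SK-MEL-1 cells were prestained with CM-DiI (2 μM) and microinjected into the superficial yolk near the perivitelline space of 2 dpf zebrafish. Embryos were kept in E3 medium, treated for 48 h at 28.5 °C, then immobilized. CM-DiI fluorescence was imaged by fluorescence microscopy alongside bright field, and the melanoma area was outlined.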

In series [14] the test system is SK-MEL. Briefly: Induction of apoptosis in human SK-MEL cells assessed as increase in cleaved PARP level at 10 uM incubated for 48 hrs by Western blot analysis. Type of series: functional, cell-based. The method, boiled down: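 SK-MEL-1 cells (DMEM, 10% FBS, 37 °C, 5% CO2) were seeded at 3 × 10⁵/well for 24 h, then treated for 48 h. They were lysed in RIPA buffer with PMSF, orthovanadate, DTT and phosphatase inhibitor for 15 min at 4 °C, and protein was quantified by BCA. 20 μg was run on SDS-PAGE and blotted to PVDF, with primary antibody overnight at 4 °C and secondary 1 h at room temperature. Detection was by ECL, with β-actin as loading control.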

For orientation: IC50 means the concentration at which inhibition is half-maximal.

Sequence of Vascular endothelial growth factor receptor 2 (Danio rerio) (Q5GIT4 whole entry): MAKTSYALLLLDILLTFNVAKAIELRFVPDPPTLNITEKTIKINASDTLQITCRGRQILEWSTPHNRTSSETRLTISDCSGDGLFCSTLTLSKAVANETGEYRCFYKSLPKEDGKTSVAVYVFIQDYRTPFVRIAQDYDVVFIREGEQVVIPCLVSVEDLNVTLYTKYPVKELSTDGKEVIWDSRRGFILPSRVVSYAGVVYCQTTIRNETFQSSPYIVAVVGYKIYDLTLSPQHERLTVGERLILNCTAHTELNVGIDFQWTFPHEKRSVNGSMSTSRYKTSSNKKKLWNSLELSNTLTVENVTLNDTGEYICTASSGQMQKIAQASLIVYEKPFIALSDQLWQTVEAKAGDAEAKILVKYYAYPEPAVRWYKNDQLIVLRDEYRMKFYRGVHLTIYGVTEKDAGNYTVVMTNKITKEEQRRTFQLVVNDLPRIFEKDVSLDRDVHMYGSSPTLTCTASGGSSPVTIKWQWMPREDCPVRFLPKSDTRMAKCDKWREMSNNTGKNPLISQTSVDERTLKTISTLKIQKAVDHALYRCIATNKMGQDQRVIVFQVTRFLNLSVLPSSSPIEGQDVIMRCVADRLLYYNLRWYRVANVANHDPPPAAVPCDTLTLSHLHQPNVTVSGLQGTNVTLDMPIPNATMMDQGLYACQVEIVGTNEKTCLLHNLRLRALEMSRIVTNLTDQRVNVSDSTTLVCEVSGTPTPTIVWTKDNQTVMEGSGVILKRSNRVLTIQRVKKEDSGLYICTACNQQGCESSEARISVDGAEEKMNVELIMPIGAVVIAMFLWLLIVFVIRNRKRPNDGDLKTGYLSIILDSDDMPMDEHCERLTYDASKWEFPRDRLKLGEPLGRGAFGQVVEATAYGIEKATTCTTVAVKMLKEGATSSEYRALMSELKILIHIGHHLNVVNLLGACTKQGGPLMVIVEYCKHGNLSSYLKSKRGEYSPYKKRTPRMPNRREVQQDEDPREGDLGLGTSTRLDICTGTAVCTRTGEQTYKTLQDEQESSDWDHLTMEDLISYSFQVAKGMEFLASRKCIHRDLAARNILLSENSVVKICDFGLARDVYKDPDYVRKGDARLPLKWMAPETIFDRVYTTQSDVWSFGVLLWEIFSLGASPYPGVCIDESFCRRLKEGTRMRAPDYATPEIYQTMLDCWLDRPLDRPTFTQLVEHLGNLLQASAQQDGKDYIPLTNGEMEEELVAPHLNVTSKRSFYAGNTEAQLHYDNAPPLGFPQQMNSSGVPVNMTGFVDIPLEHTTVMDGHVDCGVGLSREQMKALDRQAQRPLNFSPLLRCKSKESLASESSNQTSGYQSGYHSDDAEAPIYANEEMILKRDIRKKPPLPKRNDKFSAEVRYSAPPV

For `C[C@]12CC[C@H]3[C@@H](CC[C@]4(O)C[C@@H](O)CC[C@]34O)[C@@]1(O)CC[C@@H]2c1ccc(=O)oc1`, the IC50 in series [1] was 910 nM. Further, the outcome in [2] and in series [5] was Active. In addition, the Activity entry in series [3] is “Non-Toxic”. Moreover, the result in [4] and in series [6] was inactive.

Consider `C[C@]12CC[C@@H]3[C@H]4CC[C@H](O)C[C@@]4(O)CC[C@H]3[C@@]1(O)CC[C@@H]2c1ccc(=O)oc1`, for which the half-inhibitory concentration (IC50) in series [1] is 280 nM.

Consider `C[C@]12CC[C@H]3[C@@H](CC[C@]4(O)C[C@@H](O)CC[C@]34C(=O)O)[C@@]1(O)CC[C@@H]2c1ccc(=O)oc1`, for which the half-maximal inhibitory concentration (IC50) in series [1] is 290 nM. The outcome in [2] and in series [5] was inactive. Besides, the Activity result in [3] is listed as “Non-Toxic”.

Consider `C[C@]12CC[C@H](O)C[C@@]1(O)CC[C@@H]1[C@@H]2CC[C@]2(C)[C@@H](c3ccc(=O)oc3)CC[C@]12O` [TELOCINOBUFAGIN], for which the IC50 in series [1] came out at 50 nM. Also, the outcome in series [2] and in [5] was inactive. Also, the outcome in series [7] and in series [8] was Active. Moreover, the Activity result in [9], in series [10] and in [11] was “Toxic” in each case.

Regarding `C[C@]12CC[C@@H]3C4=C(C[C@H]3[C@@]1(O)CC[C@@H]2c1ccc(=O)oc1)C(=O)C=CCC4`, the IC50 in series [1] came out at 3300 nM. The outcome in series [2] and in series [5] was inactive. The Activity result in [9], in series [10] and in series [11] was “Toxic” each time.

As to `C[C@]12CC[C@H]3[C@@H](CC[C@]4(O)C[C@@H](O)CC[C@]34C=O)[C@@]1(O)CC[C@@H]2c1ccc(=O)oc1`, the 50% inhibitory concentration (IC50) in series [1] worked out at 96 nM. Besides, the result in [2] and in [5] was Active. The outcome in series [4] and in [12] was inactive. In series [11], the Activity result is given as “Toxic”.

With `C[C@]12CC[C@@H]3[C@H]4CC[C@H](O)C[C@@]4(O)CC[C@H]3[C@]13O[C@@H]3C[C@@H]2c1ccc(=O)oc1`, in series [1], the IC50 came out at 3600 nM. The outcome in series [2] and in series [5] was inactive. The Activity entry in [9], in [10] and in [11] was “Toxic” in each case.

Consider `CNC(=O)c1cc(Oc2ccc(NC(=O)Nc3ccc(Cl)c(C(F)(F)F)c3)cc2)ccn1` [SORAFENIB], for which the outcome in [13] was Active. Besides, the half-inhibitory concentration (IC50) in series [1] was 10000 nM. For the same compound, in [14], the outcome was inactive.

Turning to `C[C@]12CC[C@H](O)C[C@@]1(O)CC[C@@H]1[C@@H]2CC[C@]2(C)[C@@H](c3ccc(=O)oc3)[C@@H](O)C[C@]12O`, the IC50 in [1] turned out to be 700 nM. Besides, the result in series [2] and in [5] was inactive. Further, the Activity entry in series [3] was “Non-Toxic”.
